Screening results from PubChem BioAssay.
Shown are actives, neighbours in structure and some others; about 2.3% of the full set was active somewhere.
TRPC4 PAM: positive allosteric modulators of TRPC4, primary screen, cell-based, mouse TRPC4beta, HEK293 mu-opioid, Fluo-4 calcium; 0.42% of 310,000 active; DAMGO EC20, Fluo-4 Ca2+ flux; hits give high values; Short transient receptor potential channel 4 (Mus musculus), Q9QUQ5; B-score at 10 µM;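 active = B-score of calcium response area above 5 SD of library B-scores, with initial fluorescence ratio within 5 SD of library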
TRPC4 block: inhibitors of mouse TRPC4 channel, primary screen, Fluo4 calcium, HEK293 TRPC4beta/mu-opioid cells. Short transient receptor potential channel 4 (Mus musculus), Q9QUQ5. B-score at 10 µM. 0.39% of 300,000 active. DAMGO-evoked Fluo4 calcium flux; hits give low values. AID 2247, 2010;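 active = B-score over 3 SD under the library average, no early fluorescence shift, positive overall ratio signal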
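Assay system: HEK293 cells with stable TRPC4beta plus mu-opioid receptor expression; Probe or stimulus: DAMGO in two steps, submaximal then maximal; Dosing: single-point compound dosing; Measured by: Fluo4 calcium-dye fluorescence, kinetic read; Read-out basis: B score from integrated Fluo4 fluorescence ratio.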
FID counter: compounds displacing fluorescent DNA intercalator, primary screen, artefact control for HCV NS3 helicase inhibitor project, biochemical, FID fluorescence; 0.17% of 290,000 active; AID 1845, 2009; inhibition, % at 7.9 µM; DNA fluorescent intercalator displacement; in the data active = inhibition above about 37%;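 note: higher means more ethidium bromide displaced from hairpin DNA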
TRPC4 agonist: activators of mouse TRPC4 channel, primary screen, Fluo4 calcium, HEK293 TRPC4beta/mu-opioid cells. Short transient receptor potential channel 4 (Mus musculus), Q9QUQ5. Fluo4 calcium fluorescence; hits give high values. B-score at 10 µM. 0.49% of 310,000 active. AID 2237, 2010;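 active = B-score above 5 SD of library B-scores, and initial fluorescence ratio not above library mean plus 5 SD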;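 note: positive B-score marks a calcium rise read as TRPC4 activation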
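System – HEK293 cells stably co-expressing mouse TRPC4beta and mu-opioid receptor · Signal – Fluo4 calcium-sensitive dye fluorescence, kinetic, 1 Hz baseline · Benchmarks – buffer (low) and maximal DAMGO (high) · Read-out – B score of integrated fluorescence ratio per well · Incubation – dye loading 45 min room temperature, 110 s kinetic read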
TRPC6 activator: mouse TRPC6 channel activators, primary screen, cell-based, HEK293, membrane potential dye. HEK293-TRPC6 membrane potential dye fluorescence; hits give high values. B-score at 10 µM. 0.13% of 310,000 active. AID 2550, 2010;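 active = B-score of the integrated fluorescence ratio above library mean plus 3 SD, and starting fluorescence ratio within library mean plus 5 SD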;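 note: higher score means more depolarization so channel activation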
Target sequence (Q61143 whole entry, looked up): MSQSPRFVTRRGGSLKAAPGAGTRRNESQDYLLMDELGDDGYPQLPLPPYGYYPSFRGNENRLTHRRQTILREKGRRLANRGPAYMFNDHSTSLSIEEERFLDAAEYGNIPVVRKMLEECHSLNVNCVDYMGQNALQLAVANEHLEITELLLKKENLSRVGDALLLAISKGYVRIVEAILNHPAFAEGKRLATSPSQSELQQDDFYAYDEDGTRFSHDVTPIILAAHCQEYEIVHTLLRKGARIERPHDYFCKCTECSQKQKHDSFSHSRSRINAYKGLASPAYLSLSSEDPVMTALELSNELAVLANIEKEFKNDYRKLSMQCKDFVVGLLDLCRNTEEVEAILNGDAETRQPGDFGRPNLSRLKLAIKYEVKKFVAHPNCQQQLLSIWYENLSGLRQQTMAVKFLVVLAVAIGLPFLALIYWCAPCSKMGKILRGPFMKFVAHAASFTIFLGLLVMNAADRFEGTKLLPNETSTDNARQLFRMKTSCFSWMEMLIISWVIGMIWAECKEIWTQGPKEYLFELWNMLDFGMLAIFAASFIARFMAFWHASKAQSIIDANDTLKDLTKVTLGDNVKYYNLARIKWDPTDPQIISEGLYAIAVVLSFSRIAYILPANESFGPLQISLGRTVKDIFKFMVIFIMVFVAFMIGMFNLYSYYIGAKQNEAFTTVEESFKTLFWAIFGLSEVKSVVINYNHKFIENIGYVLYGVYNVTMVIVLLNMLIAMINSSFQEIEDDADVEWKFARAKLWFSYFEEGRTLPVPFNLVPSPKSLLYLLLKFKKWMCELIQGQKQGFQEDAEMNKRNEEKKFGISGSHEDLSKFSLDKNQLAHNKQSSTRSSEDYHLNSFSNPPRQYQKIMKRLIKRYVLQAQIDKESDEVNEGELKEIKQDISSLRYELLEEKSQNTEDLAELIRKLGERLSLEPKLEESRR
TRPC6 inhibitor: mouse TRPC6 channel inhibitors, primary screen, cell-based, HEK293, membrane potential dye. AID 2553, 2010. ACh-evoked depolarization; hits give low values. B-score at 10 µM. 1.1% of 310,000 active. Short transient receptor potential channel 6 (Mus musculus), Q61143;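 active = B-score under library mean minus 3 SD, initial fluorescence not abnormally high, positive integrated signal ratio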;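 note: B-score derived from integrated fluorescence ratio over the kinetic read; more negative B-score means stronger inhibition of depolarization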
TRPC4 sel inh 2: second check of whether TRPC6 inhibitors also affect mouse TRPC4; shares compounds with TRPC6 inhibitor; HEK293 TRPC4/MOR, membrane potential dye fluorescence; channel activated by saturating DAMGO dose; inhibition, % at 10 µM; 42% of 920 active;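 active = compounds whose fluorescence signal differed from control wells by over 3 SD, either direction, in both duplicate plates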
TRPC4 spec: mouse TRPC4 modulation by TRPC6 hits, confirmation, selectivity assay for TRPC6 inhibitor project, cell-based, HEK293 TRPC4/mu-opioid, membrane potential dye | shares compounds with TRPC6 inhibitor | membrane potential fluorescence | activity change, negative = inhibition, % at 10 µM | 61% of 920 active | AID 2777, 2010;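 active = rise or fall in signal beyond 3 SD of buffer-only wells in both replicate plates, either sign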;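 note: integrated kinetic ratio of fluorescence range over baseline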
HEK293 MPD ctr 2-1: nonspecific membrane potential effects, parental HEK293, confirmation, counter-screen for TRPC6 inhibitor project, cell-based, second counter screen | 31% of 920 active | signal change vs control, % at 10 µM | AID 2779, 2010 | parental HEK293 membrane potential dye fluorescence; maximal acetylcholine challenge after compound addition | shares compounds with TRPC6 inhibitor;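 active = membrane potential signal moving either way by over 3 SD of the maximum-effect control, in both duplicate plates, meaning non-specific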
HEK293 MPD ctr-1: membrane potential modulation in parental HEK293, confirmation, counter-screen for TRPC6 inhibitor project, cell-based; shares compounds with TRPC6 inhibitor; parental HEK293 membrane potential dye fluorescence; membrane potential signal change, % at 10 µM; 60% of 920 active; AID 2780, 2010;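 active = membrane potential signal shifting up or down by more than 3 SD of buffer-only wells, on both duplicate plates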
HEK293 MPD ctr-2: parental HEK293 membrane potential modulation, confirmation, counter-screen for TRPC6 modulator project, cell-based; shares compounds with TRPC6 inhibitor; membrane potential dye fluorescence; membrane potential signal change, % at 10 µM; 51% of 2,400 active;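 active = membrane potential signal moves up or down beyond 5 SD from buffer-only wells, on both duplicate plates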
HEK293 MPD ctr 2-2: second check of TRPC6 modulator effects in parental HEK293 cells | membrane potential dye fluorescence; after compound, maximal acetylcholine stimulation | inhibition, % at 10 µM | shares compounds with TRPC6 inhibitor | 14% of 2,400 active | AID 488926;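 active = membrane potential signal drops by more than 5 SD from the mean control signal, in both duplicate plates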
TRPC4 ctr mod: TRPC4 modulation by TRPC6 hit compounds, confirmation, selectivity assay for TRPC6 modulator project, cell-based, HEK293 TRPC4/mu-opioid, membrane potential dye, mouse. shares compounds with TRPC6 inhibitor. membrane potential fluorescence. percent change from control (negative = decrease, positive = increase), % at 10 µM. 69% of 2,400 active. AID 488927, 2010;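 active = membrane potential signal moved up or down beyond 5 SD of buffer control wells, in both duplicate plates, actives on both sides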
TRPC4/MOR inh 2: mouse TRPC4 off-target activity of TRPC6 modulators, second screen | shares compounds with TRPC6 inhibitor | HEK293 TRPC4/mu-opioid, membrane potential dye fluorescence; stimulated with maximal-effect DAMGO | inhibition, % at 10 µM | 55% of 2,400 active | AID 488928;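 active = drop in membrane potential signal beyond 5 SD of the control wells in both duplicate plates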;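 note: TRPC4 counter screen for TRPC6 hits run under conditions tuned for TRPC6 not TRPC4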
TRPC6 block conf: mouse TRPC6 channel inhibitors, confirmation, HEK293 cells, membrane potential dye, duplicate; ACh-evoked depolarization; AID 488960, 2010; shares compounds with TRPC6 inhibitor; inhibition, % at 10 µM; 43% of 3,300 active;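 active = fluorescence ratio falls more than 5 SD below the full-stimulation control mean, in both duplicate runs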;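 note: integrated fluorescence ratio of peak minus minimum over baseline after agonist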
TRPC6 act confirm: mouse TRPC6 channel activators, confirmation, HEK293 cells, membrane potential dye, duplicate; activation, % at 10 µM; AID 488961, 2010; HEK293-TRPC6 membrane potential dye fluorescence, FDSS; 11% of 2,800 active; shares compounds with TRPC6 inhibitor;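 active = ratio signal rise beyond 5 SD above unstimulated control wells' mean, seen in both duplicate runs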
Numbers stand for hits.

What do the screens show for `COc1ccc(OCCCC(=O)OCC(=O)NNC(=O)c2ccc([N+](=O)[O-])cc2)cc1`?
TRPC4 PAM: inactive; TRPC4 block: inactive; TRPC4 agonist: inactive; TRPC6 activator: inactive; TRPC6 inhibitor: inactive

What do the screens show for `COc1cccc(CN2CC(C(=O)NCCn3ccc(C)n3)CCC2=O)c1` (configuration not stated)?
TRPC4 PAM: inactive; TRPC4 block: inactive; FID counter: inactive; TRPC4 agonist: inactive; TRPC6 activator: inactive; TRPC6 inhibitor: inactive

What do the screens show for `Brc1ccc(CNc2nc3ccccc3n2CCN2CCCCC2)cc1`?
TRPC4 PAM: inactive; TRPC4 block: inactive; FID counter: inactive; TRPC4 agonist: inactive; TRPC6 activator: inactive; TRPC6 inhibitor: -5.2; HEK293 MPD ctr-2: inactive; HEK293 MPD ctr 2-2: inactive; TRPC4 ctr mod: 15%; TRPC4/MOR inh 2: 89%; TRPC6 block conf: 38%; TRPC6 act confirm: inactive

What do the screens show for `O=C(c1ccncc1)N1CCN(S(=O)(=O)c2cccc(F)c2)CC1`?
TRPC4 PAM: inactive; TRPC4 block: inactive; FID counter: inactive; TRPC4 agonist: inactive; TRPC6 activator: inactive; TRPC6 inhibitor: inactive

What do the screens show for `O=C(CN1CCc2ccccc2C1)Nc1ccc(OC(F)(F)F)cc1`?
TRPC4 PAM: inactive; TRPC4 block: inactive; FID counter: inactive; TRPC4 agonist: inactive; TRPC6 activator: inactive; TRPC6 inhibitor: inactive

Results for Cc1cccc(NC2=C(NCCO)C(=O)c3ccccc3C2=O)c1 ?
TRPC4 PAM: inactive; TRPC4 block: inactive; FID counter: inactive; TRPC4 agonist: inactive; TRPC6 activator: inactive; TRPC6 inhibitor: -11; HEK293 MPD ctr-2: -252%; HEK293 MPD ctr 2-2: inactive; TRPC4 ctr mod: -50%; TRPC4/MOR inh 2: 66%; TRPC6 block conf: 52%; TRPC6 act confirm: inactive

Results for CCOC(=O)c1c(C)n(C)c2ccc(O)c(CN3CCCCC3)c12 ?
TRPC4 PAM: inactive; TRPC4 block: inactive; FID counter: inactive; TRPC4 agonist: inactive; TRPC6 activator: inactive; TRPC6 inhibitor: -8; HEK293 MPD ctr-2: -172%; HEK293 MPD ctr 2-2: inactive; TRPC4 ctr mod: -30%; TRPC4/MOR inh 2: 59%; TRPC6 block conf: 66%; TRPC6 act confirm: inactive

How did O=C(Nc1ccc(Oc2ccccc2)nc1)C1CCCCN1Cc1ccc(OCCO)cc1 (configuration not stated) do in these assays?
TRPC4 PAM: inactive; TRPC4 block: inactive; FID counter: inactive; TRPC4 agonist: inactive; TRPC6 activator: inactive; TRPC6 inhibitor: inactive

Results for Clc1ccc(C(c2ccccc2)N2CCNCC2)cc1 (configuration not stated) ?
TRPC4 PAM: inactive; TRPC4 block: inactive; FID counter: inactive; TRPC4 agonist: inactive; TRPC6 activator: inactive; TRPC6 inhibitor: -7.8; TRPC4 sel inh 2: 61%; TRPC4 spec: inactive; HEK293 MPD ctr 2-1: inactive; HEK293 MPD ctr-1: inactive; TRPC6 block conf: inactive; TRPC6 act confirm: inactive

Results for CC(/C=N/n1c(-c2n[nH]c3c2CCC3)n[nH]c1=S)=C\c1ccco1 ?
TRPC4 PAM: inactive; TRPC4 block: inactive; FID counter: inactive; TRPC4 agonist: inactive; TRPC6 activator: inactive; TRPC6 inhibitor: -8.44; TRPC4 sel inh 2: inactive; TRPC4 spec: inactive; HEK293 MPD ctr 2-1: -11.0%; HEK293 MPD ctr-1: inactive; TRPC6 block conf: 69.5%; TRPC6 act confirm: inactive

How did COc1cccc2sc(N(CCN(C)C)C(=O)/C=C/c3cccs3)nc12 do in these assays?
TRPC4 PAM: inactive; TRPC4 block: inactive; FID counter: inactive; TRPC4 agonist: inactive; TRPC6 activator: inactive; TRPC6 inhibitor: -6; HEK293 MPD ctr-2: inactive; HEK293 MPD ctr 2-2: inactive; TRPC4 ctr mod: -9.5%; TRPC4/MOR inh 2: 72%; TRPC6 block conf: 43%; TRPC6 act confirm: inactive

How did CCOc1ccc(N=c2cc(-c3ccc(OC)cc3)oc3ccccc23)cc1 do in these assays?
TRPC4 PAM: inactive; TRPC4 block: inactive; FID counter: inactive; TRPC4 agonist: inactive; TRPC6 activator: inactive; TRPC6 inhibitor: inactive

Results for COc1cc(OC)c(OC)cc1/C=N/Nc1nc2ccccc2[nH]1 ?
TRPC4 PAM: inactive; TRPC4 block: inactive; FID counter: inactive; TRPC4 agonist: inactive; TRPC6 activator: inactive; TRPC6 inhibitor: -5.2; HEK293 MPD ctr-2: inactive; HEK293 MPD ctr 2-2: inactive; TRPC4 ctr mod: -11%; TRPC4/MOR inh 2: inactive; TRPC6 block conf: inactive; TRPC6 act confirm: inactive
